In the library only some 2.5% were active in any assay of this set; here they are far more common.
rCAG binder: r(CAG) repeat RNA binding. inhibition, % at 3 µM. TO-PRO-1 dye displacement fluorescence. actives 1.3% (n = 370,000). AID 651821;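 active means inhibition above the plate cutoff, the mean of all test compounds on that plate plus 3 SD, cut at about 35% in these data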;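 further: 0% = DMSO alone and 100% = 100 µM mitoxantrone as full dye displacement; higher means more dye released from RNA so lower well fluorescence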
SIAE inh: human SIAE inhibition, primary screen. Q9HAT2. SIAE FP-Rh probe binding, fluorescence polarization. inhibition, % at 9.66 µM. actives 0.69% (n = 370,000). AID 1053197;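 active means inhibition above a cutoff: mean of compounds within the control limits plus 3 SD of those, cut at about 17% in these data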;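 further: 0% = plate median of compound wells and 100% = probe without SIAE protein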
Target sequence (Q9HAT2 whole entry, looked up): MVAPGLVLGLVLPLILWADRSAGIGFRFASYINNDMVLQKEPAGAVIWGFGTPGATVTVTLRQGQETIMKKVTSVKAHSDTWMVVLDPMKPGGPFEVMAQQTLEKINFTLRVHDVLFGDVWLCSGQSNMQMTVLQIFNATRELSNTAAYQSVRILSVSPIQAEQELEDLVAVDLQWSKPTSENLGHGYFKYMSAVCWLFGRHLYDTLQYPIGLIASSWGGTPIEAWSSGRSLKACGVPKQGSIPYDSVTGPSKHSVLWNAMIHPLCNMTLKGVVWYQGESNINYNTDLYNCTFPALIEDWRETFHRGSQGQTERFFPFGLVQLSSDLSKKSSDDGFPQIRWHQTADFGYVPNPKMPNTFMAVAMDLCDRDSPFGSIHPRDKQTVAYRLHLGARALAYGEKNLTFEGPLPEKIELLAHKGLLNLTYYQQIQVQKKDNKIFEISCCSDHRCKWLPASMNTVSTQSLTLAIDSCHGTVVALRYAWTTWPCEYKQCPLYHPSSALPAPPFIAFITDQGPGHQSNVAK
HTRA1 inhibitor: blocks human HTRA1 serine peptidase; inhibition, % at 5.96 µM; AID 504803; Q92743; recombinant HTRA1, FP-rhodamine activity-based probe, fluorescence polarization; actives 0.5% (n = 340,000); in the data active means inhibition above about 36%;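 further: 0% = enzyme with DMSO and 100% = wells lacking enzyme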
mABHD4 FP: inhibitors of mouse ABHD4; Q8VD66; purified mABHD4, FP-Rh probe fluorescence polarization; inhibition, % at 8.92 µM; actives 0.54% (n = 370,000);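 active means inhibition exceeding the mean over every tested compound plus 3 SD, cut at about 30% in these data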;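 further: 0% = plate median of compound wells and 100% = S159A mutant with DMSO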
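Test system: mouse ABHD4 enzyme, wild type. Reagent: FP-Rh fluorescent activity-based probe, added after compound pre-incubation. Timing: pre-incubation 45 min, probe exposure 60 min, at 25 °C. Technique: FP readout, ex 525 nm / em 598 nm. Benchmarks: high control S159A mutant with DMSO, low control median of compound wells.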
TCR-CD3 inh: inhibitors of human TCR-CD3 interaction | TAMRA-labeled TCR probe fluorescence, biochemical | inhibition, % at 9.4 µM | actives 0.37% (n = 360,000); in the data active means inhibition above about 19%;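 further: recombinant mutant TCR 2C K166C tagged with TAMRA read by polarization; 0% = receptor in buffer alone and 100% = receptor with positive control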
SIAE confirm: confirmation of human SIAE inhibitors. SIAE FP-Rh activity-based probe, fluorescence polarization. actives 13% (n = 2,300). shares compounds with SIAE inh. inhibition, % at 9.66 µM;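 active means mean inhibition of the replicates above the hit cutoff set in the primary screen, cut at about 17% in these data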;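 further: 0% = SIAE with DMSO and probe and 100% = probe without SIAE; inhibitors lower polarization as more probe stays unbound to SIAE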
An asterisk follows results filed as active.

What do the screens show for `Cc1c(/C=N/NC(=O)c2ccc(O)cc2)c2ccccn2c1C(=O)c1ccc(F)cc1`?
rCAG binder: 7.8; SIAE inh: 12.7; HTRA1 inhibitor: 7.8; mABHD4 FP: 9.8; TCR-CD3 inh: -4.7

How did CN(c1cccnc1)c1ccc(NC(=O)Cc2cn(Cc3ccccc3)c3ccccc23)cc1Br do in these assays?
rCAG binder: 9.0; SIAE inh: 20.6*; mABHD4 FP: 17.6; TCR-CD3 inh: 1.9; SIAE confirm: 24.4*

What do the screens show for `O=C(NNC(=O)c1cccc(-n2cccc2)c1)c1ccccc1`?
rCAG binder: 1.6; SIAE inh: 2.4; HTRA1 inhibitor: 3.8; mABHD4 FP: -6.0; TCR-CD3 inh: -0.2

How did COC(=O)[C@H](C)NC(=O)Nc1ccccc1F do in these assays?
rCAG binder: 1.7; SIAE inh: -0.8; HTRA1 inhibitor: -9.1; mABHD4 FP: -3.5; TCR-CD3 inh: -5.4

What do the screens show for `Cn1cc(CC(=O)Nc2ccc(Nc3cccnc3)cc2)c2ccccc21`?
rCAG binder: 4.2; SIAE inh: 21.0*; mABHD4 FP: 7.6; TCR-CD3 inh: -7.4; SIAE confirm: 23.1*

How did S=C(Nc1ccc(Cl)cc1)N1CCN(Cc2ccccc2)CC1 do in these assays?
rCAG binder: -3.8; SIAE inh: 18.1*; HTRA1 inhibitor: -8.8; mABHD4 FP: -1.7; TCR-CD3 inh: -5.8; SIAE confirm: 6.2

What do the screens show for `Cn1c(=O)cc(OCC(=O)NCCCN2CCN(Cc3ccccc3)CC2)c2ccccc21`?
rCAG binder: 0.3; SIAE inh: 6.0; HTRA1 inhibitor: 0.5; mABHD4 FP: -0.7; TCR-CD3 inh: -1.4

How did O=C(Nc1nc(-c2ccccc2)cs1)c1cccc([N+](=O)[O-])c1 do in these assays?
rCAG binder: 9.2; SIAE inh: 18.9*; HTRA1 inhibitor: -27.7; mABHD4 FP: -16.7; TCR-CD3 inh: 6.9; SIAE confirm: -65.4

What do the screens show for `CC(=O)CSc1ccc(S(=O)(=O)N2CCN(C)CC2)cn1`?
rCAG binder: 3.4; SIAE inh: 23.4*; HTRA1 inhibitor: 0.6; mABHD4 FP: -0.8; TCR-CD3 inh: -1.2; SIAE confirm: -2.0

Results for Cc1cc2nc(SCC(=O)O)nc(C)c2cc1C ?
rCAG binder: 4.8; SIAE inh: -3.6; HTRA1 inhibitor: 2.0; mABHD4 FP: -8.9; TCR-CD3 inh: -5.3

Results for O=C(O)c1cc(CN2CCOCC2)oc1-c1ccccc1 ?
rCAG binder: 7.7; SIAE inh: -2.4; HTRA1 inhibitor: -5.7; mABHD4 FP: -4.3; TCR-CD3 inh: 6.1

What do the screens show for `CC(=O)c1ccccc1NC(=O)COC(=O)CCCN1C(=O)c2cccc3cccc(c23)C1=O`?
rCAG binder: 0.4; SIAE inh: 18.6*; HTRA1 inhibitor: -3.3; mABHD4 FP: -0.5; TCR-CD3 inh: 6.0; SIAE confirm: 2.7

Results for COc1ccc2[nH]c3c(N4CCN(Cc5ccc6c(c5)OCO6)CC4)ncnc3c2c1 ?
rCAG binder: 0.9; SIAE inh: 3.1; HTRA1 inhibitor: -17.5; mABHD4 FP: 5.2; TCR-CD3 inh: -5.0

Results for Cn1cnnc1SCC(=O)N1CCC(Cc2ccccc2)CC1 ?
rCAG binder: 3.2; SIAE inh: 0.4; HTRA1 inhibitor: -5.1; mABHD4 FP: 3.7; TCR-CD3 inh: -7.0

Results for CC1=C(C(=O)N(C(C)C)C(C)C)CC(CC(=O)NCc2cccs2)C(=O)N1CCCN1CCCC1=O (centres undefined) ?
rCAG binder: -1.2; SIAE inh: 20.8*; mABHD4 FP: 5.3; TCR-CD3 inh: -6.3; SIAE confirm: 0.4

What do the screens show for `CCC(=O)c1ccc(OCC(=O)OCC(=O)Nc2ccc3c(c2)OCCO3)cc1`?
rCAG binder: -1.1; SIAE inh: 0.1; HTRA1 inhibitor: 3.3; mABHD4 FP: 1.1; TCR-CD3 inh: 2.4

Results for COc1ccc(Cl)cc1NC(=S)NCCc1ccc(S(N)(=O)=O)cc1 ?
rCAG binder: 4.8; SIAE inh: 36.5*; HTRA1 inhibitor: -5.7; mABHD4 FP: -3.3; TCR-CD3 inh: 5.5; SIAE confirm: 2.0

How did Cc1cc(C)cc(C(=O)NC(CC(N)=O)c2ccc(N3CCN(c4ccccc4)CC3)c([N+](=O)[O-])c2)c1 (centres undefined) do in these assays?
rCAG binder: 10.1; SIAE inh: 21.5*; HTRA1 inhibitor: -1.9; mABHD4 FP: -3.1; TCR-CD3 inh: -4.4; SIAE confirm: 6.4

Results for CCc1cc(/C(Cc2ccc3ccccc3n2)=N\O)c(O)cc1O ?
rCAG binder: 5.2; SIAE inh: 61.2*; HTRA1 inhibitor: 24.6; mABHD4 FP: 2.0; TCR-CD3 inh: 5.7; SIAE confirm: 39.9*

How did c1ccc2[nH]c(COCc3nc4ccccc4[nH]3)nc2c1 do in these assays?
SIAE inh: 4.9; mABHD4 FP: -0.3

Results for Cc1cc(C)n2nc(C(=O)OCC(=O)N3CCC3)nc2n1 ?
rCAG binder: -1.9; SIAE inh: -5.9; HTRA1 inhibitor: 1.9; mABHD4 FP: -2.5; TCR-CD3 inh: -6.8

How did c1ccc(-c2ccc3c(c2)NCCN3)cc1 do in these assays?
rCAG binder: 2.1; SIAE inh: 17.4*; HTRA1 inhibitor: 15.6; mABHD4 FP: 13.1; TCR-CD3 inh: -6.9; SIAE confirm: 2.9

What do the screens show for `CCOC(=O)/C(=N/Nc1ccc(OC)cc1)Sc1nnc(CCc2ccccc2)n1-c1ccccc1`?
rCAG binder: 3.3; SIAE inh: 17.3*; HTRA1 inhibitor: -3.5; mABHD4 FP: -2.9; TCR-CD3 inh: 2.3; SIAE confirm: 1.6

How did Cc1c(CCC(=O)NCCCn2ccnc2)c(=O)oc2cc3occ(C(C)(C)C)c3cc12 do in these assays?
rCAG binder: -8.2; SIAE inh: 18.2*; HTRA1 inhibitor: 1.1; mABHD4 FP: 11.9; TCR-CD3 inh: -4.8; SIAE confirm: 0.7

Results for CCCCCNC1=CC(=O)CC(c2ccccc2)C1 (centres undefined) ?
rCAG binder: -0.3; SIAE inh: -2.2; HTRA1 inhibitor: 3.5; mABHD4 FP: 3.3; TCR-CD3 inh: -0.7

Results for COc1cc(CNc2ccc(N3CCOCC3)cc2)ccc1OCC(=O)NC(C)(C)C ?
rCAG binder: 3.7; SIAE inh: 19.1*; HTRA1 inhibitor: 10.3; mABHD4 FP: 16.8; TCR-CD3 inh: 5.5; SIAE confirm: 4.8

How did CN(CC(=O)NC1CCCCCC1)S(=O)(=O)c1ccc(F)cc1 do in these assays?
rCAG binder: -2.9; SIAE inh: 10.4; HTRA1 inhibitor: 0.3; mABHD4 FP: -0.4; TCR-CD3 inh: 3.2

Results for Fc1ccc(C2Nc3cccc4cccc(c34)N2)cc1 ?
rCAG binder: 8.3; SIAE inh: 19.4*; HTRA1 inhibitor: 11.8; mABHD4 FP: 9.0; TCR-CD3 inh: 1.0; SIAE confirm: 10.1

Results for NC(=O)c1ccc(NS(=O)(=O)c2ccccc2F)cc1 ?
rCAG binder: 2.0; SIAE inh: -10.6; HTRA1 inhibitor: 1.7; mABHD4 FP: -10.3; TCR-CD3 inh: 5.5

Results for Cc1cccc(Nc2nnc(SCC(=O)c3ccc(O)cc3O)s2)c1 ?
rCAG binder: 24.2; SIAE inh: -1.6; HTRA1 inhibitor: -17.8; mABHD4 FP: -19.9; TCR-CD3 inh: -3.2
